Experiments:
[1] = target: T1, Gastrin-releasing peptide receptor (Homo sapiens, UniProt P30550); assay: Inhibition of gastrin releasing peptide receptor expressed in human prostate cancer cells; format: cell-based, Cancer cell lines
[2] = target: T2, Bombesin receptor subtype-3 (Homo sapiens, UniProt P32247); assay: Inhibition of bombesin subtype 3 receptor expressed in human lung carcinoids
T2 sequence (P32247 whole entry): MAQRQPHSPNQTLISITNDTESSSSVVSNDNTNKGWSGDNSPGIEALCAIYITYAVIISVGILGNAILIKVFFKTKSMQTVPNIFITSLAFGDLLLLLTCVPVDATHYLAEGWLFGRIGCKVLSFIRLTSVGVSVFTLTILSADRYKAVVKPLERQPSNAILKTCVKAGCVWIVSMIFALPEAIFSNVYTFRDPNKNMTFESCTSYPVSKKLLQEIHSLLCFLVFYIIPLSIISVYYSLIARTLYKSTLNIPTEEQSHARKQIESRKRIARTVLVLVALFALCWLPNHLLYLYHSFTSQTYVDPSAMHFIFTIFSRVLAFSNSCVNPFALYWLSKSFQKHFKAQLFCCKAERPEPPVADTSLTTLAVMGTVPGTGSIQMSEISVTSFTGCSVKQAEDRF

[3] = target: T1, Gastrin-releasing peptide receptor; assay: Displacement of [125 I-Tyr4]BB from human gastrin releasing peptide receptor expressed in PC-3 cell membranes
PC-3 = assay: Equilibrium constant of compound for binding to the active sites in human PC-3 cell membranes; format: functional
Summary of the method: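 Saturation binding of 99mTc/99gTc-labelled peptides in PC-3 membrane homogenates (50 μg protein), 0.06–12 nM total peptide, two triplicate sets for total and nonspecific binding. HEPES pH 7.6 buffer with 1% BSA, 5.5 mM MgCl2, 35 μM bacitracin. 1 h at 37 °C. Nonspecific binding defined with [Tyr4]BB. Kd from Scatchard analysis.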

T1 sequence (P30550 whole entry): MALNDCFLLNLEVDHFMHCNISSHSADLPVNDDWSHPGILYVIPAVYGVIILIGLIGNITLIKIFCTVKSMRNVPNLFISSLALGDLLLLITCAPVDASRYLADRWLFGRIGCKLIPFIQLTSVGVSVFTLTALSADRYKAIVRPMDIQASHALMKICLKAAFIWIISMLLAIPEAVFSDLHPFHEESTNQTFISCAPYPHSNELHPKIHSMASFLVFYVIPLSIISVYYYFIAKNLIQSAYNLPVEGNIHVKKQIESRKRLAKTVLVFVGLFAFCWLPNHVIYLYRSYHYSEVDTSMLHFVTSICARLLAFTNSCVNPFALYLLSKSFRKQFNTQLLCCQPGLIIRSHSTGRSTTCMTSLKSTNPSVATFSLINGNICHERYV

SMILES | IC50 [1] [nM] | IC50 [2] [nM] | IC50 [3] [nM] | Kd (PC-3) [nM]
CCCC[C@H](NC(=O)[C@H](CC(C)C)NC(=O)[C@H](Cc1c[nH]cn1)NC(=O)CNC(=O)[C@@H](NC(=O)[C@H](C)NC(=O)[C@H](Cc1c[nH]c2ccccc12)NC(=O)[C@H](CCC(N)=O)NC(=O)[C@H](CC(N)=O)NC(=O)CNC(=O)[C@H](Cc1ccc(O)cc1)NC(=O)[C@H](CCCN=C(N)N)NC(=O)[C@H](CCC(N)=O)NC(=O)[C@@H]1CCCN1C(=O)C(CNCCN)CNCCN)C(C)C)C(N)=O | 1.94 | > 100 | 0.15 | –
CSCC[C@H](NC(=O)[C@H](CC(C)C)NC(=O)[C@H](Cc1c[nH]cn1)NC(=O)CNC(=O)[C@@H](NC(=O)[C@H](C)NC(=O)[C@H](Cc1c[nH]c2ccccc12)NC(=O)[C@H](CCC(N)=O)NC(=O)COCC(=O)Nc1ccc(CC(CNCCN)CNCCN)cc1)C(C)C)C(N)=O | 0.65 | 37 | 0.08 | 0.07
CCCC[C@H](NC(=O)[C@H](CC(C)C)NC(=O)[C@H](Cc1c[nH]cn1)NC(=O)CNC(=O)[C@@H](NC(=O)[C@H](C)NC(=O)[C@H](Cc1c[nH]c2ccccc12)NC(=O)[C@H](CCC(N)=O)NC(=O)COCC(=O)Nc1ccc(CC(CNCCN)CNCCN)cc1)C(C)C)C(N)=O | 1.3 | > 100 | 0.6 | 0.14

— ChEMBL document CHEMBL1145281, “Potent bombesin-like peptides for GRP-receptor targeting of tumors with 99mTc: a preclinical study” (J Med Chem, 2005)
